Compounds with a hit are over-represented: about 2.2% of the library has one in this group of screens.
IMP-1 inhibitor = blocks Pseudomonas aeruginosa IMP-1 metallo-beta-lactamase; purified IMP-1, nitrocefin hydrolysis, epi-absorbance fluorescence; inhibition, % at 5.6 µM; 290,000 tested, 0.45% active;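 active = inhibition above the mean plus 3 SD of all compounds in the same screening run, cut at about 4.5% in these data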;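 also: 0% = IMP-1 with DMSO and 100% = DMSO wells lacking enzyme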
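System: Purified IMP-1 | Read-out basis: Percent enzyme inhibition | Controls: IMP-1 with DMSO as 0%, enzyme-free DMSO as 100% | Replicates: One well per compound | Doses: 5.6 µM nominal single concentration | Detection: Epi-absorbance fluorescence, 480 nm excitation, 530 nm emission | Incubation: 25 °C, 15 min preincubation, 25 min reaction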
Yeast superoxide = yeast age-related superoxide inhibition as caloric restriction mimetic; S. cerevisiae aged cells, superoxide DHE fluorescence; hits give low values; AID 2690; superoxide response (% of plate mean), % at 10 µM; 330,000 tested, 0.18% active;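 active = superoxide response under a set limit, about three screen SD below normal, cut at about 65% in these data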;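 also: yeast aged for seven days with compound at 30 °C before DHE staining; 100% = average MFI of all compound-treated wells on the plate with controls excluded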
PHOSPHO1 inh = inhibitors of human PHOSPHO1 phosphatase; Q8TCT1; recombinant PHOSPHO1, absorbance phosphatase assay; inhibition, % at 13.3 µM; 290,000 tested, 1.1% active; in the data active = inhibition above about 60%
Target sequence (Q8TCT1 whole entry, looked up): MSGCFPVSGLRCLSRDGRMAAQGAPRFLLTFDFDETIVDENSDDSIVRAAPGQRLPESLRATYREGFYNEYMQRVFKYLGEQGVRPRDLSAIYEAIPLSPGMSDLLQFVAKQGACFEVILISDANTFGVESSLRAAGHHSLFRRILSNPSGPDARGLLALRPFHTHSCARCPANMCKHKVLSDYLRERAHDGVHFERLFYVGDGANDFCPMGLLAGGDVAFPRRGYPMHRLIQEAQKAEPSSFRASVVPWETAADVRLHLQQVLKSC
VIM-2 inh = inhibitors of Pseudomonas aeruginosa VIM-2 metallo-beta-lactamase. purified VIM-2, nitrocefin hydrolysis, epi-absorbance fluorescence. inhibition, % at 5.6 µM. 290,000 tested, 0.89% active;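 active = inhibition above the mean of all tested compounds plus 3 SD, cutoff set per screening run, cut at about 7.5% in these data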;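 also: red hydrolysis product quenches plate fluorescence so inhibitors raise well fluorescence; 0% = enzyme with DMSO and 100% = DMSO without enzyme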
PvdQ inh = P. aeruginosa PvdQ acylase inhibition; 340,000 tested, 0.063% active; inhibition, % at 10 µM; AID 488965; purified PvdQ acylase, fluorescence plate reader; in the data active = inhibition above about 30%, passing the limit was not always enough;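 also: 0% = vehicle neutral wells and 100% = reference inhibitor wells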
Superoxide pick = confirmation of caloric restriction mimetics inhibiting yeast age-related superoxide | shares compounds with Yeast superoxide | superoxide response (% of plate), % at 10 µM | 850 tested, 1% active | S. cerevisiae aging, superoxide DHE fluorescence; hits give low values;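 active = superoxide signal below 65% of the plate average of sample wells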;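 also: cells aged with compound for 7 days at 30 degrees C before staining; 100% equals mean DHE fluorescence of all compound wells on the plate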
DHE counter = counter-screen for compounds affecting DHE oxidation and fluorescence in yeast. shares compounds with Yeast superoxide. fluorescence response, % at 10 µM. S. cerevisiae BY4741, flow cytometry; hits give low values. 850 tested, under 10 active;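 active = fluorescence response below 15%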;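 also: percent of the mean fluorescence averaged over all compound wells on the plate; lower means stronger quenching of DHE signal or ROS scavenging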
* = called active by the depositor; x = no result given.

SMILES	IMP-1 inhibitor	Yeast superoxide	PHOSPHO1 inh	VIM-2 inh	PvdQ inh	Superoxide pick	DHE counter
Cc1ccc(OCC(=O)Nc2ccc([N+](=O)[O-])cc2)cc1	-2	88	-6	0	10	x	x
CC(NC(=O)NC1CCCCC1)C(c1cccs1)N1CCN(c2ccccc2)CC1 (configuration not stated)	0	118	-6	-2	-18	x	x
O=C(O)CN(c1ccccc1F)S(=O)(=O)c1ccccc1	-5	95	-4	-5	-15	94	94
CCCCCc1ccc(OCCCC[n+]2ccc(C)cc2)c(CCCCC)c1	-4	117	5	-5	5	85	96
Cc1ccccc1NC(=O)c1nc(S(C)(=O)=O)ncc1Cl	-4	108	19	-2	-21	99	91
O=C(/C=C/c1ccccc1)NC(=S)NNC(=O)Cc1cccs1	-2	50*	1	-2	-10	87	88
Cc1cc(C)c(OCC(=O)NCCCn2nc(C)cc2C)c(C)c1	x	101	x	x	-4	x	x
Cc1nc(-c2ccc(NC(=O)Cc3ccccc3)cc2)cs1	1	64*	37	-1	-15	120	123
CCOc1ccccc1C(=O)N1CCN(c2cccc(Cl)c2)CC1	-3	119	-10	-1	-9	98	91
CCCCCc1ccc(OCCCC[n+]2cccc(C)c2)c(CCCCC)c1	-2	100	41	1	9	105	89
CNC[C@H](CC1CCCCC1)NC[C@H](CO)NCC1(c2ccccc2)CC1	-1	115	-16	-2	-9	x	x
[O-][n+]1c2ccccc2[n+]([O-])c2cc(O)ccc21	-7	51*	-20	-5	-11	61*	90
O=C(CN1C(=O)CCC1=O)Nc1cccc2c1C(=O)NC2=O	-1	103	-10	-3	-8	x	x
O=C(NCCc1ccccn1)c1nc(Cn2ccc([N+](=O)[O-])n2)no1	-2	92	-26	-1	-8	x	x
CC(=O)n1c2ccccc2c2ccccc21	-2	103	-12	-2	1	95	92
Cc1ccc(S(=O)(=O)N2CCC[C@H]2C(=O)NC2CCCCC2)cc1	x	x	x	x	-14	x	x
O=c1cc(O)c2c(=O)n(-c3ccccc3)c3ccccc3c2o1	-2	75	19	-2	-16	96	95
O=C(CSc1nnc(-c2ccc(O)cc2)n1Cc1ccco1)N1CCc2ccccc2C1	-2	60*	7	0	0	92	92
Cc1cc(C)n2nc(-c3ccc(Cl)cc3)cc2n1	-1	105	51	0	-13	99	101
O=C1COc2ccc(C(=O)NCc3ccc4c(c3)OCO4)cc2N1	0	64*	21	-6	-18	97	94
CC12CCCC[C@@H]1CCC1C2CCC2(C)C1CC[C@@]2(O)CNCCO (some centres not stated)	-3	89	46	-3	-12	103	94
O=C(C[n+]1cccc2ccccc21)c1ccc(Br)cc1	-3	96	25	-3	-14	x	x
O=C(NNC(=O)c1ccccc1-n1cccc1)c1cncc(Br)c1	x	100	x	x	-6	x	x
CCc1ccccc1NC(=O)Cn1nc(C)n2cccc2c1=O	-4	63*	15	-1	-5	98	88
Cc1c(N)c(C(C)(C)C)cc(C(C)(C)C)c1[N+](=O)[O-]	-5	104	-7	-2	3	x	x
SMILES	IMP-1 inhibitor	Yeast superoxide	PHOSPHO1 inh	VIM-2 inh	PvdQ inh	Superoxide pick	DHE counter
COc1ccc(/C=N/NC(=O)CCN2CCN(c3ccccc3)CC2)c(OC)c1OC	0	62*	-7	-3	-10	108	106
Cc1c(C(=O)N2CCN(c3cccc(Cl)c3)CC2)cccc1[N+](=O)[O-]	-3	96	28	-2	-3	94	98
CCCn1c2ccc(/C(C)=N\O)cc2c2cc(/C(C)=N/O)ccc21	-2	112	24	3	-15	104	90
COc1cc(CO)c(Br)cc1OCC(=O)Nc1ccccc1C	-2	64*	4	-3	3	105	102
Cc1cccn2c(=O)c3cc(C(=O)NCCN4CCOCC4)c(=N)n(CCc4ccccc4)c3nc12	-4	99	-7	0	-16	x	x
CCSc1nnc(NC(=O)c2cc(OC)c(OC)c(OC)c2)s1	-8	99	11	-3	-6	x	x
COc1ccc(C)cc1-n1nnnc1SCc1cn2ccsc2n1	-3	62*	4	-2	-14	118	110
Cc1ccc(C(=O)N2CCN(c3ccc(Cl)cc3)CC2)cc1	0	107	16	-1	-4	106	92
Cc1nn(CCC(=O)NNC(=S)Nc2ccc(Cl)cc2)c(C)c1[N+](=O)[O-]	-6	94	-6	-4	-4	x	x
CCOC(=O)c1ccc(NC(=O)Nc2ccn(C)n2)cc1	-3	63*	20	-5	5	103	96
Cc1cc(Br)ccc1NC(=O)CN1CCN(c2ccccn2)CC1	-1	106	11	0	-10	96	91
O=C(CN1CCN(C(=O)c2c(F)cccc2F)CC1)Nc1ccccc1C(F)(F)F	-1	52*	9	1	2	108	110
CC(C)n1c(=O)c2c(O)cc(=O)oc2c2ccccc21	-1	71	11	-3	-9	87	98
Cn1c(=O)c2[nH]c(N3CCCCC3)nc2n(C)c1=O	-1	65*	34	-2	2	80	90
CCn1c2ccccc2c2cc(NC(=O)CC(C)=O)ccc21	-3	95	-5	-2	-8	101	93
CCOc1ccc2c(c1)C(C)=CC(C)(C)N2	x	65*	x	x	-22	103	90
Nc1nonc1-n1nnc(C(=O)N/N=C/c2ccccn2)c1CNc1ccccc1	-4	84	38	-7	-6	x	x
CCN(CC)c1ccc2nc3ccc(N)cc3[n+](-c3ccccc3)c2c1	x	x	x	x	-16	x	x
C=C1CCC[C@]2(C)C[C@H]3OC(=O)C(CNCCN(CC)CC)[C@H]3CC12 (some centres not stated)	1	56*	x	1	-22	96	95
COc1ccc(OC)c(Nc2nc(-c3sc(N)nc3C)cs2)c1	-6	98	53	-3	-2	x	x
COc1ccc(C(=O)N2CCN(c3cccc(Cl)c3)CC2)c(OC)c1	-8	104	41	1	-9	108	100
N#Cc1c2c(c(NCCN3CCOCC3)n3c1nc1ccccc13)CCCC2	-3	92	24	3	-9	x	x
CCOC(=O)/C=C/[C@H]1CCc2cccc(Cl)c2O1	x	118	x	x	1	x	x
COc1ccc(COc2cc(-c3cccc(OC)c3)nc3ccc(NC(=O)c4ccccc4)cc23)cc1	0	95	-4	-1	4	x	x

High-throughput results deposited in PubChem BioAssay by several laboratories.
